This is an account of results in ChEMBL document CHEMBL4138058, “Design and synthesis of novel selective estrogen receptor degradation inducers based on the diphenylheptane skeleton” (Medchemcomm, 2017).

Experiment [1] has as its target T1, Estrogen receptor (Homo sapiens, UniProt P03372).
T1 sequence (P03372 whole entry): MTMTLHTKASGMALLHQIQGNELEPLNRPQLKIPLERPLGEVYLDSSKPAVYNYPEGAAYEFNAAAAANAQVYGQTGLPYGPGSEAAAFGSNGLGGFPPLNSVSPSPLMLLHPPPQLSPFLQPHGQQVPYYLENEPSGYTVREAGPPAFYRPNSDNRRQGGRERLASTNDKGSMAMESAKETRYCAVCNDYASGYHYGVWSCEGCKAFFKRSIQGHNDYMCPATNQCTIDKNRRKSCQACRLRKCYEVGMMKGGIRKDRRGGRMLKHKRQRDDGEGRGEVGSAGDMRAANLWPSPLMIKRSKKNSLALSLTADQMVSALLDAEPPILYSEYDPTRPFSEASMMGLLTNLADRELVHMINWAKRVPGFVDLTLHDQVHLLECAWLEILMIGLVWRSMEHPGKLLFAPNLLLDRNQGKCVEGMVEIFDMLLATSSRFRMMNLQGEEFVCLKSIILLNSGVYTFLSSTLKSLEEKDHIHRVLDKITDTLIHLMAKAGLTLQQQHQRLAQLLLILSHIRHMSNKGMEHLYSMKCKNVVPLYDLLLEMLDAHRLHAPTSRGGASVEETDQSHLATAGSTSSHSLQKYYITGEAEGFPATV
Nature of the experiment: Displacement of Fluormone ES2 Green from full-length untagged human ERalpha expressed in insect cells after 2 hrs by fluorescence polarization assay. (Polarisation of emitted light reports the rotation of a fluorescent probe.)

The target of experiment [2] is T2, Estrogen receptor (Homo sapiens) (UniProt P03372).
T2 sequence (whole entry): T1 sequence (P03372 whole entry)
Nature of the experiment: Downregulation of ERalpha expression in human MCF7 cells at 3 uM after 6 hrs by Western blot method relative to beta-actin. In kind it is cell-based. The procedure, abridged:
(§1)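 MCF-7 cells kept in DMEM with 10% FBS, kanamycin and 10 μg/mL insulin, then exposed to compounds for 6 h. Lysates made in SDS buffer (0.1 M Tris-HCl pH 8.0, 10% glycerol, 1% SDS), boiled, BCA-normalized and run on SDS-PAGE. Blots probed with anti-ERα, AR, AhR or VDR and β-actin or lamin B. Chemiluminescence quantified as target/loading-protein ratio; means ± S.E., n=3.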

For experiment [3], the target named is T2, Estrogen receptor (Homo sapiens). Kind of experiment: Downregulation of ERalpha expression in human MCF7 cells at 10 uM after 6 hrs by Western blot method relative to beta-actin. It counts as cell-based. The procedure, abridged:
as §1

Experiment [4] shares this target. Nature of the experiment: Downregulation of ERalpha expression in human MCF7 cells at 1 uM after 6 hrs by Western blot method relative to beta-actin. In kind it is cell-based. In short, it runs like this: as §1
In general terms: Immunoblotting shows a protein as a band on a membrane.

The target is the same in experiment [5]. Kind of experiment: Displacement of Fluormone ES2 Green from full-length untagged human ERalpha expressed in insect cells at 1 uM after 2 hrs by fluorescence polarization assay. In short, it runs like this: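 Competitive fluorescence polarization binding to ERα run with a commercial kit per manufacturer's instructions. Compounds taken from 10 mM DMSO stock. mP read at 470 nm excitation and 535 nm emission. Fraction bound correlated with mP and plotted against competitor concentration.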

The target is the same in experiment [6]. Nature of the experiment: Antagonist activity at GAL4-fused human ERalpha LBD expressed in HEK293 cells assessed as inhibition of 17beta-estradiol-induced transcriptional activation at 10 uM after 16 to 20 hrs by luciferase reporter gene assay relative to control. It counts as cell-based. The procedure, abridged:
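HEK293 cells grown in phenol red-free DMEM with 10% FBS at 37 °C, 5% CO2. Calcium phosphate co-transfection with GAL4-hERα LBD plasmid, MH100x4-tk-luciferase reporter and β-galactosidase normalization plasmid. Compounds added 8 h post-transfection with 0.3 nM 17β-estradiol; harvested 16–20 h later. Luciferase normalized to β-galactosidase; means of triplicate assays.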

Activity calls are given as the source filed them. The rule behind the calls is not given here.

Take `CCCC(CCC)(c1ccc(O)c(C)c1)c1ccc(OCC)c(C)c1`: the IC50 in experiment [1] worked out at 40 nM. Further, the Activity in experiment [2] amounted to 96%; in experiment [3] it was 87%; in experiment [4], 95%.
In the same order, the values of `CCCCCCNCCOc1ccc(C(CCC)(CCC)c2ccc(O)c(C)c2)cc1C` are 78 nM, 185%, 112% and 185%.
In the same order, the values of `CCCCCCCCOc1ccc(C(CCC)(CCC)c2ccc(O)c(C)c2)cc1C` are 400 nM, 105%, 105% and 105%.
For the compound `CCCC(CCC)(c1ccc(O)c(C)c1)c1ccc(O)c(C)c1`, in experiment [1], the half-inhibitory concentration (IC50) is 7.3 nM. Also, the Activity turned out to be 79% in experiment [2], 70% in experiment [3] and 80% in experiment [4].
In the same order, the values of `CCCCCCOc1ccc(C(CCC)(CCC)c2ccc(O)c(C)c2)cc1C` are 168 nM, 95%, 86% and 89%.
Turning to `CCCCCCCCCCOc1ccc(C(CCC)(CCC)c2ccc(O)c(C)c2)cc1C`, the values for the Activity in experiment [2], in experiment [3] and in experiment [4] were 120%, 106% and 118%, respectively. Also, in experiment [5], the inhibition result was “inactive”.
On to `CCCCCCCCNCCOc1ccc(C(CCC)(CCC)c2ccc(O)c(C)c2)cc1C`, for which the IC50 in experiment [1] was 2.4 nM. Further, the Activity turned out to be 112% in experiment [2], 69% in experiment [3] and 111% in experiment [4].
Take `CCCCCCCCCCCCOc1ccc(C(CCC)(CCC)c2ccc(O)c(C)c2)cc1C`: the results for the Activity in experiment [2], in experiment [3] and in experiment [4] were 111%, 96% and 128%, respectively. Besides, the inhibition in experiment [6] stood at 61%. Also, in experiment [5], the inhibition result was “inactive”.
Take `CCCCCCCCCCCCCCCCNCCOc1ccc(C(CCC)(CCC)c2ccc(O)c(C)c2)cc1C`: the IC50 in experiment [1] was 20 nM. Moreover, the Activity worked out at 82% in experiment [2], 70% in experiment [3] and 92% in experiment [4].
In the same order, the values of `CCCCCCCCCCCCNCCOc1ccc(C(CCC)(CCC)c2ccc(O)c(C)c2)cc1C` are 4.9 nM, 83%, 68% and 93%.
In the same order, the values of `CCCCOc1ccc(C(CCC)(CCC)c2ccc(O)c(C)c2)cc1C` are 87 nM, 82%, 68% and 84%.
`CCCC(CCC)(c1ccc(O)c(C)c1)c1ccc(OCCN)c(C)c1`: the 50% inhibitory concentration (IC50) in experiment [1] stood at 78 nM. Also, the Activity in experiment [2] amounted to 154%; in experiment [3] it was 150%; in experiment [4] it was 145%.
For `CCCC(CCC)(c1ccc(O)c(C)c1)c1ccc(OCCN(C)C)c(C)c1`, in that order: 313 nM, 115%, 100% and 109%.

The term IC50 denotes the concentration at which inhibition is half-maximal. By inhibition is commonly meant the drop in the measured response relative to a control, in per cent.
